TRPC4 PAM – TRPC4 (mouse) allosteric potentiation. Q9QUQ5. HEK293 TRPC4beta/mu-opioid, DAMGO EC20, Fluo-4 Ca2+ flux; stronger effect = higher value. B-score at 10 µM. 0.42% of 310,000 active. AID 2227;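 active = B-score of calcium response area above 5 SD of library B-scores, with initial fluorescence ratio within 5 SD of library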;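 note: B-score of integrated fluorescence ratio over time as area under calcium response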
Target sequence (Q9QUQ5 whole entry, looked up): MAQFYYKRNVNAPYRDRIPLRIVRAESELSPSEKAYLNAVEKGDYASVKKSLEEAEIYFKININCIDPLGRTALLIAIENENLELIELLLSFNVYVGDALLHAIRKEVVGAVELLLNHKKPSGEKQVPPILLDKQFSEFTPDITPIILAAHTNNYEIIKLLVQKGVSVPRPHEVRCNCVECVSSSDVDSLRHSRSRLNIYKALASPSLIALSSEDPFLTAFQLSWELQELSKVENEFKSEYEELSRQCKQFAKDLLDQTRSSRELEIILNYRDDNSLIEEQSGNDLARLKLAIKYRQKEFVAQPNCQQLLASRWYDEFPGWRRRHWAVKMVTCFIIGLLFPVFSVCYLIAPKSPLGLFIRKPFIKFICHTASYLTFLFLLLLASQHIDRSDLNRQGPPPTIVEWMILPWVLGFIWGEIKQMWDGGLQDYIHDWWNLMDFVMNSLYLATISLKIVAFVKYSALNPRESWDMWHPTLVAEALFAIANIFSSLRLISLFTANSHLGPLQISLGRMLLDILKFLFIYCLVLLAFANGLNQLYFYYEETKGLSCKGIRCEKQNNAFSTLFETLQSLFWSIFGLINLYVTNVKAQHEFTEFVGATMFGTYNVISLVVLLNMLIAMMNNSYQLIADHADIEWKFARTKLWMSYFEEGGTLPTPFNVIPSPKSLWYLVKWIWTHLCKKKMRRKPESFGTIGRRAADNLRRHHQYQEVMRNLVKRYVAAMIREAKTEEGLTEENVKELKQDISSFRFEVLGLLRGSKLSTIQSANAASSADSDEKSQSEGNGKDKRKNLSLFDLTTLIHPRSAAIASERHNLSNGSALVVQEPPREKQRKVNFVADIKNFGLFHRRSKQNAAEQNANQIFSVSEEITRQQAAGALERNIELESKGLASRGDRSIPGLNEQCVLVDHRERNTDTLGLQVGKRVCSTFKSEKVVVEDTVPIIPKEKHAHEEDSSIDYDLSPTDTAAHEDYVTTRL
Kir21 inh – blocks the mouse Kir2.1 inward-rectifier potassium channel | P35561 | AID 1672 | 0.85% of 310,000 active | HEK293-Kir2.1, FluxOR thallium flux fluorescence; stronger effect = lower value | B-score at 10 µM;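 active = fluorescence ratio B-score at or below minus 3 SD of library scores, with starting-brightness B-score within 2 SD, cut at about -4.2 in these data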;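 note: channel flux triggered by added potassium and thallium sulfate stimulus; B-score of peak minus minimum fluorescence over baseline after thallium stimulus; more negative B-score means stronger Kir2.1 block with less thallium influx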
TRPC4 act – opens the mouse TRPC4 cation channel; Q9QUQ5; 0.49% of 310,000 active; AID 2237; B-score at 10 µM; HEK293 TRPC4beta/mu-opioid, Fluo4 calcium fluorescence; stronger effect = higher value;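 active = B-score above 5 SD of library B-scores, and initial fluorescence ratio not above library mean plus 5 SD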;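 note: positive B-score marks a calcium rise read as TRPC4 activation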
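Assay system: HEK293 stable line with TRPC4beta plus mu-opioid receptor; schedule: 45 min room-temperature Fluo4 loading, 110 s read; technique: kinetic Fluo4 calcium fluorescence; evaluation: integrated baseline-normalised fluorescence ratio, converted to per-well B score; controls: buffer (low) and maximal DAMGO (high)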
TRPC6 inhibitor – inhibitors of mouse TRPC6 channel. AID 2553. HEK293-TRPC6, membrane potential dye, ACh-evoked depolarization; stronger effect = lower value. 1.1% of 310,000 active. B-score at 10 µM. Q61143;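 active = B-score under library mean minus 3 SD, initial fluorescence not abnormally high, positive integrated signal ratio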;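 note: B-score derived from integrated fluorescence ratio over the kinetic read; more negative B-score means stronger inhibition of depolarization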
TRPC6 activator – mouse TRPC6 channel activation | Q61143 | 0.13% of 310,000 active | AID 2550 | HEK293-TRPC6 membrane potential dye fluorescence; stronger effect = higher value | B-score at 10 µM;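 active = B-score of the integrated fluorescence ratio above library mean plus 3 SD, and starting fluorescence ratio within library mean plus 5 SD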;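 note: higher score means more depolarization so channel activation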
TRPC4 inh – inhibitors of mouse TRPC4 channel. 0.39% of 300,000 active. B-score at 10 µM. HEK293 TRPC4beta/mu-opioid, DAMGO-evoked Fluo4 calcium flux; stronger effect = lower value;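 active = B-score over 3 SD under the library average, no early fluorescence shift, positive overall ratio signal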
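Assay system: HEK293 cells with stable TRPC4beta plus mu-opioid receptor expression; Probe or stimulus: DAMGO in two steps, submaximal then maximal; Dosing: single-point compound dosing; Measured by: Fluo4 calcium-dye fluorescence, kinetic read; Read-out basis: B score from integrated Fluo4 fluorescence ratio.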
An asterisk follows results filed as active; i = inactive; . = no result given. Compounds with a hit are over-represented: about 2.9% of the library has one in this group of screens.

SMILES	TRPC4 PAM	Kir21 inh	TRPC4 act	TRPC6 inhibitor	TRPC6 activator	TRPC4 inh
CN(C)C(CNC(=O)NC1CCCCC1)c1cccnc1 (stereo unspecified)	i	-0.06	105*	i	i	i
Cc1ccc(OCC(=O)NNC(=S)NC(=O)c2cccs2)c(C)c1	i	-0.95	66*	i	i	i
CCCN(CCC(=O)Nc1cc(OC)cc(OC)c1)CC1CC1	i	-0.65	162*	i	i	i
Fc1ccc(Cn2cccc2C2=NC(c3ccccc3)CO2)cc1 (stereo unspecified)	i	-5.9*	i	i	i	i
CN(C)C/C(Cl)=C(\Cl)c1ccccc1	i	-0.2	i	i	i	i
Cc1ccc(/C=N/N=C2\SCC(=O)N2CC2CC2)cc1	i	-1.1	i	i	i	i
O=C(c1ccc(S(=O)(=O)Nc2cccc(C(F)(F)F)c2)cc1)N1CCC1	i	-1.2	i	i	i	i
Oc1ccc(Cl)cc1CNn1cnnc1	i	0.02	i	i	i	i
COc1cc(/C=C/CN2CCN(Cc3ccc(C)o3)C(CCO)C2)ccc1O (stereo unspecified)	i	-0.51	i	i	i	i
CCc1ccc2nc(/N=C(\N)NC(=O)c3ccccc3)nc(C)c2c1	i	0.07	i	i	i	i
CCc1noc(C)c1C(=O)N1CCN(S(=O)(=O)c2ccc(Br)cc2Cl)CC1	i	0.01	i	i	i	i
Cc1ccc2nc(-c3ccccn3)c(NC3CCCC3)n2c1	i	-0.65	i	i	i	-6*
CCCCN(CC)CCNc1c(N2CCN(C(=O)OCC)CC2)c(=O)c1=O	i	0	124*	i	i	.
CCN(Cc1ccncc1)Cc1cn(C)nc1-c1ccc(Oc2ccccc2)cc1	i	-1.4	i	i	i	i
CCCNC(=O)CN1CCN(c2cc3ccccc3c(Cl)n2)CC1	i	1.2	i	i	i	i
COc1cccc(C2=NN(C(=O)c3ccco3)C(c3ccco3)C2)c1 (stereo unspecified)	i	0.96	i	i	i	-6*
Cc1c(C(=O)NC2CCN(Cc3ccccc3)C2)oc2ccc(Br)cc12 (stereo unspecified)	i	-10*	i	i	i	i
CCC(=O)N1CN(S(=O)(=O)c2ccc(C)cc2)CC1C (stereo unspecified)	i	-1.6	i	i	i	i
Cc1cc(Cl)cc(C)c1OCCCCCn1ccnc1	i	-1.6	86*	i	i	i
CCOC(=O)c1ccc(N=C2C(=S)N(c3ccc(C(=O)OCC)cc3)C(=N)N2/N=C/c2ccccc2)cc1	17*	0.32	i	i	i	i
CC(C)[C@@H]1CC[C@@H](C)c2c(-c3ccccc3)n[nH]c21	10*	0.9	i	i	i	i
CCN(CC)CCn1c2ccccc2c2nc3ccccc3nc21	i	-0.01	i	i	i	i
CN(CCC(=O)Nc1ccc2c(c1)OCO2)Cc1ccccc1	i	0.78	53*	i	i	i
COc1ccc(C(=O)Nc2ccccc2N2CCN(C(=O)c3ccccc3)CC2)cc1Br	i	0.02	i	i	i	-6*
CN(c1ccccc1C(=O)N1CCN(Cc2ccc3c(c2)OCO3)CC1)S(C)(=O)=O	i	1.1	i	i	i	i
O=C(CN1CCCC(O)C1)N1c2ccccc2Sc2ccc(C(F)(F)F)cc21 (stereo unspecified)	i	-0.37	i	i	i	i
O=C(N/N=C1\CCS(=O)(=O)c2ccc(F)cc21)c1ccc(O)cc1	i	0.67	i	i	i	i
CCc1cc(C(=O)N/N=C/c2c(C)[nH]c3ccccc23)cs1	i	0.3	i	i	i	i
CCCN(CCC)CCCNC(=O)c1ccc(CS(=O)(=O)c2c(Cl)cccc2Cl)o1	i	2.5	79*	i	i	i

Screening results: PubChem, Johns Hopkins Ion Channel Center
